Measured values taken from ChEMBL document CHEMBL4396947, “Synthesis and characterization of novel isoform-selective IP6K1 inhibitors” (Bioorg Med Chem Lett, 2019).

Columns and labels:
[1] = molecular target: T1, Inositol hexakisphosphate kinase 1 (Homo sapiens, UniProt Q92551); test: Binding affinity to IP6K1 (unknown origin) assessed as change in melting temperature by SYPRO orange dye-based assay
Summary of the method: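 Thermal shift format. Purified IP6K1 heated across a temperature gradient with the ligand at several concentrations. Binding read as the rise in protein melting temperature, including the maximal Tm shift (TmMax).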
Target sequence in this assay (Q92551 whole entry, looked up): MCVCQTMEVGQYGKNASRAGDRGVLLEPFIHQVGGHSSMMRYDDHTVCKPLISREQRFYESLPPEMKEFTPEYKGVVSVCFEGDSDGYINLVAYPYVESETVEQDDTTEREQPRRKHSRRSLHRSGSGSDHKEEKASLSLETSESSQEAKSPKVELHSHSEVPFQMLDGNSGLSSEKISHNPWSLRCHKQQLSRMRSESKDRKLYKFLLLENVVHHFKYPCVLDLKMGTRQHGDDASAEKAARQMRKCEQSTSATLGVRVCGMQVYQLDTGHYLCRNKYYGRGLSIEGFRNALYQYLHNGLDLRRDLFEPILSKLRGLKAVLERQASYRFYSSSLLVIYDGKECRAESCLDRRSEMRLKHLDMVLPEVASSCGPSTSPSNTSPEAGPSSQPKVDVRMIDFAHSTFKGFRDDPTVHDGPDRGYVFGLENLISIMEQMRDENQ

[2] = molecular target: T1, Inositol hexakisphosphate kinase 1; test: Inhibition of IP6K1 (unknown origin) incubated for 30 mins using IP6 as substrate in presence of ATP by ADP-Glo reagent based luminescence assay; settings: read-out: pIC50 (converted)
Summary of the method: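 Luminescent ADP-Glo Max format adapted for IP6K, with purified enzyme and ATP at 1 mM, which is consumed as the kinase reaction proceeds. IC50 taken from the resulting inhibition data.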
Target sequence in this assay (Q92551 whole entry): as the sequence (Q92551 whole entry, looked up) above

[3] = molecular target: T1, Inositol hexakisphosphate kinase 1; test: Binding affinity to IP6K1 (unknown origin) assessed as change in melting temperature at 11.1 uM by SYPRO orange dye based assay
Target sequence in this assay (Q92551 whole entry, looked up): as above

[4] = Half life in human microsomes at 1 uM incubated for 5 to 60 mins in presence of NADPH by LC-MS/MS analysis; format: ADME, Microsome
[5] = Solubility of compound in 2% DMSO by LC-MS/MS analysis; format: physicochemical
[6] = Half life in mouse microsomes at 1 uM incubated for 5 to 60 mins in presence of NADPH by LC-MS/MS analysis

Compound | IC50 [2] | other results
COCCNc1nc(NCCc2c[nH]c3cc(OC)ccc23)nc2[nH]cnc12 | 2.75 µM | ΔTm [1]: 4.7 °C; ΔTm [3]: 3.6 °C
COCCNc1nc(NCc2cccc(C(F)(F)F)c2)nc2[nH]cnc12 | 117 µM | –
COCCNc1nc(NCCc2c[nH]c3ccc(Cl)cc23)nc2[nH]cnc12 | 26.9 µM | –
COCCNc1nc(NCCc2ccccc2OC)nc2[nH]cnc12 | 11.2 µM | –
COCCNc1nc(NCCc2c[nH]c3ccccc23)nc2cc[nH]c12 | > 200 µM | –
COCCN(C)c1nc(NCCc2c[nH]c3ccccc23)nc2c1ncn2C | > 200 µM | –
COCCNc1nc(NCCc2c[nH]cn2)nc2[nH]cnc12 | > 200 µM | –
COCCNc1nc(NCCc2ccc(F)cc2)nc2[nH]cnc12 | 89.1 µM | –
COCCNc1nc(NCCc2c(C)[nH]c3ccccc23)nc2[nH]cnc12 | 1.95 µM | –
COCCNc1nc(NCCc2cn(C)c3ccccc23)nc2nc[nH]c12 | 31.6 µM | –
COCCNc1nc(NCCc2c[nH]c3ccccc23)nc2[nH]cnc12 | 8.32 µM | ΔTm [1]: 4.3 °C; ΔTm [3]: 2.4 °C
COCCNc1nc(NCCc2cccc3ccccc23)nc2[nH]cnc12 | 93.3 µM | –
COCCNc1nc(NCCc2ccccc2)nc2[nH]cnc12 | 79.4 µM | –
COCCNc1nc(NCCc2c[nH]c3ccccc23)nc2[nH]ccc12 | > 200 µM | –
COCCNc1nc(NCCc2c[nH]c3ccc(O)cc23)nc2[nH]cnc12 | 31.6 µM | –
FC(F)(F)c1cccc(CNc2nc(NCc3ccccc3)c3nc[nH]c3n2)c1 | > 200 µM | –
N#Cc1ccc(CNc2nc(NCCc3c[nH]c4ccccc34)nc3[nH]cnc23)cc1 | 46.8 µM | –
COCCNc1nc(NCCCc2c[nH]c3ccccc23)nc2[nH]cnc12 | 69.2 µM | –
O=[N+]([O-])c1ccc(CNc2nc(NCc3cccc(C(F)(F)F)c3)nc3[nH]cnc23)cc1 | > 200 µM | half-life at 1 µM [4]: 32 min; solubility [5]: Insoluble; ΔTm [1]: 3.3 °C; half-life at 1 µM [6]: 9 min; ΔTm [3]: 1.8 °C
O=c1cc(CNc2nc(NCCc3c[nH]c4ccccc34)nc3[nH]cnc23)cc[nH]1 | 10 µM | –
Cc1[nH]c2ccccc2c1CCNc1nc(NCc2ccc(=O)[nH]c2)c2nc[nH]c2n1 | 3.02 µM | –
COCCNc1nc(NCCc2c[nH]c3ccc(C)cc23)nc2[nH]cnc12 | 123 µM | –
c1ccc2c(CCNc3nc(NCc4ccc5nonc5c4)c4nc[nH]c4n3)c[nH]c2c1 | 151 µM | –
COCCNc1nc(NCCc2c[nH]c3ccccc23)nc2c1ncn2C | > 200 µM | –
COCCNc1nc(NCCc2c[nH]c3ccc(OC)cc23)nc2[nH]cnc12 | 138 µM | –
FC(F)(F)c1cccc(CNc2nc(NCCc3ccccc3)c3nc[nH]c3n2)c1 | > 200 µM | –
COCCNc1nc(N(C)CCc2c[nH]c3ccccc23)nc2nc[nH]c12 | > 200 µM | –
O=c1ccc(CNc2nc(NCCc3c[nH]c4ccccc34)nc3[nH]cnc23)c[nH]1 | 1.74 µM | –
